In PMC6286650 (EBioMedicine, 2018):
One block for each compound: values may come before it.

Columns and labels:
F-actin [1] = assay: F-actin fluorescence under actin inhibitor; format: cell-based
transgelin = transgelin (Homo sapiens, UniProt Q01995); assay: Biacore; conditions: Biacore binding to transgelin, 25 °C, CM5 chip, NA = no activity
Outline: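 CM5 chip at 25 °C with PBS-EP running buffer. Transgelin was amine-coupled by EDC/NHS, the same way as actin (0.4 mg/mL in 10 mM phosphate pH 7.4, 12 min, then 1 M ethanolamine pH 8.5; about 4000 RU). Test compound was run over protein and blank channels at 0–25 uM at 20 μL/min. Association 3 min, dissociation 300 s; regeneration with 10 mM glycine-HCl pH 2.5.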

transgelin and actin = format: binding; conditions: disregarding the effect of SAA
HVSMCs = format: cell-based, human; conditions: 10 μM
CASMCs = assay: Cell contraction and F-actin formation in CASMCs; format: cell-based; conditions: 10 μM
Outline: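 Coronary artery smooth muscle cells came from primary culture in DMEM with 10% foetal bovine serum. They were treated with test compound at 10 μM, and relative cell length and F-actin formation were assessed against untreated control.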

actin [2] = assay: Hypoxia-induced actin degradation, fluorescence intensity; format: cell-based; conditions: hypoxic group 264
actin [3] = assay: Multi-angle light scattering of actin aggregation; format: biochemical; conditions: in presence of transgelin
actin [4] = format: biochemical; conditions: actin/transgelin plus compound
F-actin [5] = assay: F-actin features in cells; format: cell-based, human; conditions: versus control group
C57 wild type mice = assay: Isoproterenol-induced myocardial ischemia model in wild type mice; format: in vivo
Outline: (§1)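 Wild-type C57 or cre-lox transgelin knockout C57/BL6 mice, 24 per genotype, were split into normal, model and two treatment groups. Test compound was given orally at 10 mg/kg daily for one week; normal and model groups got saline. On day 5, isoproterenol 3 mg/kg i.p. was given (saline for normal group). After day 7, mice were anaesthetized with chloral hydrate for a three-needle-electrode ECG on a 40–42 °C pad.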

transgelin (−/−) mice = assay: Isoproterenol-induced myocardial ischemia model in transgelin; format: in vivo; conditions: 10 mg/kg
Outline: as §1

[6] = test system: isolated myocardial tissue; assay: Stimulation of isolated myocardial tissue
[7] = isoproterenol-treated model group, ISO 3 mg/kg i.p.

Chain of transgelin (Q01995 whole entry): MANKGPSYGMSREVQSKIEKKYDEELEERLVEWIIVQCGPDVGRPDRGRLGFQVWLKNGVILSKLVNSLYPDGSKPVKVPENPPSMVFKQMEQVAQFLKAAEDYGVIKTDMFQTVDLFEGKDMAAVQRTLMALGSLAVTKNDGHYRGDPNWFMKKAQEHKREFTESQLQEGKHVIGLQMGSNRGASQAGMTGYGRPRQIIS

SMILES: CC[C@]1(O)C[C@H]2CN(CCc3c([nH]c4ccccc34)[C@@](C(=O)OC)(c3cc4c(cc3OC)N(C=O)[C@H]3[C@@](O)(C(=O)OC)[C@H](OC(C)=O)[C@]5(CC)C=CCN6CC[C@]43[C@@H]65)C2)C1 [vincristine, reference compound]
- F-actin fluorescence intensity (F-actin [1]; vincristine alone, control 395): 139

- Kd (transgelin): 7.11 µM
- Protein binding signal of transgelin and actin when SAA was added (transgelin and actin): 1.3 times
SMILES: O=C(/C=C/c1ccc(O)c(O)c1/C=C/c1ccc(O)c(O)c1)O[C@H](Cc1ccc(O)c(O)c1)C(=O)O [SAA, salvianolic acid A]
- Co-localization of transgelin and actin (HVSMCs; control approximately 57%): 78%
- Average length of VSMCs (HVSMCs; control approximately 90 μm): ~80 μm
- Relative length of CASMCs (CASMCs): declined
- F-actin fluorescence intensity (F-actin [1]; co-treatment with vincristine, vincristine alone 139): 373
- Actin fluorescence intensity (actin [2]): 453
- Polymerization (aggregation) of actin (actin [3]): further enhanced
- Actin polymerization (actin [4]): marked increase in actin polymerization
- F-actin area, F-actin percentage area, total F-actin length and average F-actin length (F-actin [5]): increased
- Heart infarction ratio (C57 wild type mice; 10 mg/kg oral daily for 7 days, wild type MI mice 11.2%): 4%
- CK, CK-MB, AST and LDH levels relative to transgelin (−/−) MI model group (transgelin (−/−) mice): not significantly changed
- Therapeutic effect on myocardial ischemia (transgelin (−/−) mice): no therapeutic effect
- Stimulation effect on isolated myocardial tissue [6]: no stimulation effect

- Serum CK level compared to normal group (C57 wild type mice; [7]): 166% ± 14%
- Serum CK-MB level compared to normal group (C57 wild type mice; [7]): 165% ± 24%
- Serum LDH level compared to normal group (C57 wild type mice; [7]): 174% ± 14%
SMILES: CC(C)NCC(O)c1ccc(O)c(O)c1 (stereo not shown) [isoproterenol]
- Serum AST level compared to normal group (C57 wild type mice; [7]): 237% ± 19%
